In ChEMBL document CHEMBL5107950, “Structure-based design of haloperidol analogues as inhibitors of acetyltransferase Eis from Mycobacterium tuberculosis to overcome kanamycin resistance” (RSC Med Chem, 2021):
In brackets after ≈: the same amount, converted by molar mass. Activity calls are given as the source filed them. No cut-off for these calls is given here.

Legend:
N-acetyltransferase Eis = target: T1, N-acetyltransferase Eis (Mycobacterium tuberculosis (strain ATCC 25618 / H37Rv), UniProt P9WFK7); test: Inhibition of Mycobacterium tuberculosis Eis assessed as Eis-mediated kanamycin acetylation preincubated for 10 mins followed by substrate addition and measured for 2 to 5 mins using acetyl-CoA as substrate in presence of kanamycin by UV-Vis spectroscopy analysis
T1 sequence (P9WFK7 whole entry): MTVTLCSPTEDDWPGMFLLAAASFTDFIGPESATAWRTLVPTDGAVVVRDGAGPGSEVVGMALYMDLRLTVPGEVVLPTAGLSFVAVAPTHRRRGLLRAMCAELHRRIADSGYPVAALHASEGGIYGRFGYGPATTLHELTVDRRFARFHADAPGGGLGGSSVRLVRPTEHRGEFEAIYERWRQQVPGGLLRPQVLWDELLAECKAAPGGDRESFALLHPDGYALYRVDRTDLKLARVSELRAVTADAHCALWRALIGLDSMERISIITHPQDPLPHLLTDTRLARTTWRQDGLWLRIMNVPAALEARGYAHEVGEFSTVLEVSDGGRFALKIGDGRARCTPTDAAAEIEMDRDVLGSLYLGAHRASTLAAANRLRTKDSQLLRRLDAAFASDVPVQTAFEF
Procedure, shortened: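 Recombinant Eis (1 µM) mixed with KAN (400 µM) in 50 mM Tris-HCl pH 8.0 and preincubated 10 min with 5-fold serially diluted inhibitor (10% DMSO in buffer). Reaction started with AcCoA and DTNB (2 mM each, as added). Absorbance read every 30 s for 20 min. Initial rates (first 2-5 min) fitted to Hill plot for IC50. At least triplicate.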

[1] = system: Mycobacterium tuberculosis; test: Potentiation of kanamycin-induced antibacterial activity against Mycobacterium tuberculosis H37Rv assessed as kanamycin MIC incubated for 1 day followed by kanamycin addition for 6 days and by Alamar blue assay; format: functional; details: 168 h, time 7 day
Procedure, shortened: (§1)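 Mtb in 7H9 + 10% ADC, 0.05% Tween 80, 0.4% glycerol at 37 °C. Inoculum adjusted to OD600 0.2, diluted 1:25. Cells preincubated 24 h at 37 °C with compound (100 µL of 200 µM solution). KAN then added: H37Rv at 2.5 and 1.25 µg/mL; K204 at 10, 5, 2.5, 1.25 µg/mL. Incubated 6 days, AlamarBlue added, colour read at 24 and 48 h. MIC = lowest KAN with no colour change. At least twice in duplicate.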

[2] = system: Mycobacterium tuberculosis; test: Potentiation of kanamycin-induced antibacterial activity against Mycobacterium tuberculosis K204 assessed as kanamycin MIC incubated for 1 day followed by kanamycin addition for 6 days and by Alamar blue assay; format: functional; details: K204, 168 h, time 7 day; procedure, shortened: as §1
[3] = system: Mycolicibacterium smegmatis; test: Antibacterial activity against Mycobacterium smegmatis mc2 155 assessed as inhibition of bacterial growth incubated upto 3 weeks hrs by resazurin dye based double-dilution method; format: functional; details: mc2 155, 504 h
Procedure, shortened: (§2)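 Double-dilution broth MIC. Media: M. smegmatis, Mueller-Hinton; M. abscessus, 7H9 + 0.05% Tween80 + 0.4% glycerol; mc²6230, 7H9 + 0.05% tyloxapol, 0.5% glycerol, 10% OADC, 0.2% casamino acids, 24 µg/mL pantothenate; other mycobacteria, 7H9 + 0.05% Tween80, 0.4% glycerol, 10% ADC. Inoculum from agar set to 0.5 McFarland, then diluted 1:100.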

[4] = system: Mycobacteroides abscessus; test: Antibacterial activity against Mycobacterium abscessus ATCC 19977 assessed as inhibition of bacterial growth incubated upto 3 weeks hrs by resazurin dye based double-dilution method; format: functional; details: ATCC 19977, 504 h; procedure, shortened: as §2
[5] = system: Mycobacterium intracellulare; test: Antibacterial activity against Mycobacterium intracellulare ATCC 13950 assessed as inhibition of bacterial growth incubated upto 3 weeks hrs by resazurin dye based double-dilution method; format: functional; details: ATCC 13950, 504 h; procedure, shortened: as §2
Mycobacterium avium [6] = test: Antibacterial activity against Mycobacterium avium ATCC 25921 assessed as inhibition of bacterial growth incubated upto 3 weeks hrs by resazurin dye based double-dilution method; format: functional; details: ATCC 25921, 504 h; procedure, shortened: as §2
[7] = system: Mycobacterium tuberculosis; test: Antibacterial activity against Mycobacterium tuberculosis H37Ra ATCC NRS22 assessed as inhibition of bacterial growth incubated upto 3 weeks hrs by resazurin dye based double-dilution method; format: functional; details: H37Ra ATCC NRS22, 504 h; procedure, shortened: as §2
J774.A1 [8] = test: Cytotoxicity against mouse J774.A1 cells assessed as reduction in cell viability at 100 uM incubated for 24 hrs by resazurin assay; format: toxicity, cell-based; details: j774.a1, 24 h
Procedure, shortened: (§3)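 Resazurin viability assay in DMEM + 10% FBS, 1% penicillin/streptomycin, 37 °C, 5% CO₂. Seeding: HEK-293 and J774A.1 at 1×10^4 cells/mL, A549 at 5×10^3 cells/mL. After 24 h, compounds added (0.78-200 μM, 0.5% DMSO final). Resazurin added 24 h later, read after 6 h. 1% Triton X as positive control. Quadruplicate.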

A549 [9] = test: Cytotoxicity against human A549 cells assessed as reduction in cell viability at 100 uM incubated for 24 hrs by resazurin assay; format: toxicity, cell-based; details: a549, 24 h; procedure, shortened: as §3
[10] = system: Mycolicibacterium smegmatis; test: Synergistic antibacterial activity against Mycobacterium smegmatis mc2 155 assessed as fold reduction in MIC value at 8 ug/ml in presence of spectinomycin by checkerboard assay; format: functional; details: dose 8 µg/ml
[11] = system: Mycolicibacterium smegmatis; test: Synergistic antibacterial activity against Mycobacterium smegmatis mc2 155 assessed as fold reduction in MIC value at 8 ug/ml in presence of clarithromycin by checkerboard assay; format: functional; details: dose 8 µg/ml
[12] = system: Mycolicibacterium smegmatis; test: Synergistic antibacterial activity against Mycobacterium smegmatis mc2 155 assessed as fold reduction in MIC value at 8 ug/ml in presence of clofazimine by checkerboard assay; format: functional, organism-based; details: dose 8.0 µg/ml
[13] = system: Mycobacteroides abscessus; test: Synergistic antibacterial activity against Mycobacterium abscessus ATCC 19977 assessed as reduction in bacterial growth presence of spectinomycin by checkerboard assay; format: functional, organism-based
Procedure, shortened: (§4)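 Checkerboard in 96-well plates. Antibiotic two-fold serially diluted along columns, haloperidol derivative two-fold along rows. Bacteria prepared as for the MIC determination. MICs alone and in combination used to calculate FICI. At least duplicate independent trials.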

[14] = system: Mycobacteroides abscessus; test: Synergistic antibacterial activity against Mycobacterium abscessus ATCC 19977 in presence of clarithromycin by checkerboard assay; format: functional, organism-based; procedure, shortened: as §4
[15] = system: Mycobacteroides abscessus; test: Synergistic antibacterial activity against Mycobacterium abscessus ATCC 19977 in presence of clofazimine by checkerboard assay; format: functional, organism-based; procedure, shortened: as §4
[16] = system: Mycobacterium intracellulare; test: Antibacterial activity against Mycobacterium intracellulare ATCC 13950 in presence of spectinomycin by checkerboard assay; format: functional, organism-based; procedure, shortened: as §4
[17] = system: Mycobacterium intracellulare; test: Antibacterial activity against Mycobacterium intracellulare ATCC 13950 in presence of clarithromycin by checkerboard assay; format: functional, organism-based; procedure, shortened: as §4
[18] = system: Mycobacterium intracellulare; test: Antibacterial activity against Mycobacterium intracellulare ATCC 13950 in presence of clofazimine by checkerboard assay; format: functional, organism-based; procedure, shortened: as §4
Mycobacterium avium [19] = test: Antibacterial activity against Mycobacterium avium ATCC 25921 in presence of spectinomycin by checkerboard assay; format: functional, organism-based; procedure, shortened: as §4
Mycobacterium avium [20] = test: Antibacterial activity against Mycobacterium avium ATCC 25921 in presence of clarithromycin by checkerboard assay; format: functional, organism-based; procedure, shortened: as §4
Mycobacterium avium [21] = test: Antibacterial activity against Mycobacterium avium ATCC 25921 in presence of clofazimine by checkerboard assay; format: functional, organism-based; procedure, shortened: as §4
[22] = system: Mycobacterium tuberculosis; test: Synergistic antibacterial activity against Mycobacterium tuberculosis H37Ra ATCC NRS22 in presence of spectinomycin by checkerboard assay; format: functional, organism-based; procedure, shortened: as §4
HEK293 = test: Cytotoxicity against human HEK293 cells assessed as reduction in cell viability at 200 uM incubated for 24 hrs by resazurin assay; format: toxicity, cell-based; details: hek293, 24 h; procedure, shortened: as §3
A549 [23] = test: Cytotoxicity against human A549 cells assessed as reduction in cell viability at 200 uM incubated for 24 hrs by resazurin assay; format: toxicity, cell-based; details: a549, 24 h; procedure, shortened: as §3
J774.A1 [24] = test: Cytotoxicity against mouse J774.A1 cells assessed as reduction in cell viability at 50 uM incubated for 24 hrs by resazurin assay; format: toxicity, cell-based; details: j774.a1, 24 h; procedure, shortened: as §3

In the case of COc1ccc(C(=O)CCCN2CCC(O)(c3ccc(Cl)cc3)CC2)cc1, the IC50 (N-acetyltransferase Eis) is reported as 40 µM, the MIC [1] is reported as ≤ 1.25 µg/mL and the MIC [2] is reported as > 10 µg/mL. The MIC [3] was > 62.5 µM, the MIC [4] was > 62.5 µM and the MIC [5] was > 62.5 µM. The MIC (Mycobacterium avium [6]) was > 62.5 µM, the MIC [7] was 62.5 µM (≈ 24.2 µg/mL) and the Activity (J774.A1 [8]) was “Toxic”. For the same compound, the Activity (A549 [9]) was 78%.

O=C(CCCN1CCC(O)(c2ccc(Cl)cc2)CC1)c1ccc(Cl)cc1 [CHLOROHALOPERIDOL] was tested, and the IC50 (N-acetyltransferase Eis) was 5.1 µM, the MIC [3] was > 62.5 µM and the MIC [4] was > 62.5 µM. For the same compound, the MIC [5] was > 62.5 µM, the MIC (Mycobacterium avium [6]) was 62.5 µM (≈ 24.5 µg/mL) and the MIC [7] was 15.6 µM (≈ 6.12 µg/mL). The “fold change (FC)” value [10] was 16, the “fold change (FC)” value [11] was 4 and the Activity [12] was “Active”. For the same compound, the Activity [13] was “Active”, the Activity [14] was “Active” and the Activity [15] was “Active”. The Activity [16] was “Active”, the Activity [17] was “Active” and the Activity [18] was “Active”. For the same compound, the Activity (Mycobacterium avium [19]) was “Active”, the Activity (Mycobacterium avium [20]) was “Active” and the Activity (Mycobacterium avium [21]) was “Active”. For the same compound, the Activity [22] was “Active”, the Activity (HEK293) was “Non-Toxic” and the Activity (A549 [23]) was “Non-Toxic”. For the same compound, the Activity (J774.A1 [24]) was “Toxic”.
